{"source": "ChEMBL document CHEMBL4007436", "about": "“Synthesis of Novel Synthetic Vitamin K Analogues Prepared by Introduction of a Heteroatom and a Phenyl Group That Induce Highly Selective Neuronal Differentiation of Neuronal Progenitor Cells” (2017)", "key": {"Neuronal progenitor cell [1]": {"tested_on": "Neuronal progenitor cell", "experiment": "Induction of neuronal differentiation in C57BL/6J mouse neuronal progenitor cells assessed as increase in Map2/beta actin mRNA level at 1 uM treated for every second day for 4 days by RT-PCR analysis relative to control", "assay_type": "functional, cell-based", "procedure,_shortened": "(§1)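 C57BL/6J E14 mouse cerebral neural stem cells were cultured 24 h after seeding. They were then treated with 1 µM analogue or ethanol control for 4 days, dosed every second day. mRNA was extracted, and Map2, Gfap and β-actin were quantified by real-time PCR. Map2/β-actin or Gfap/β-actin ratios were normalized to the EtOH control (set at 1.0). Values are means of three independent experiments; significance by Dunnett's t-test.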"}, "Neuronal progenitor cell [2]": {"tested_on": "Neuronal progenitor cell", "experiment": "Induction of neuronal differentiation in C57BL/6J mouse neuronal progenitor cells assessed as expression of Gfap at 1 uM treated for every second day for 4 days measured after 48 hrs by DAPI-staining based immunofluorescence method", "assay_type": "functional", "procedure,_shortened": "(§2)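 Neural stem cells taken from embryonic day 14 cerebrum of C57BL/6J mice, dispersed with trypsin/DNase I at 37 °C, seeded and grown 1 day at 37 °C, 5% CO2. Medium replaced with 10% FCS DMEM (low glucose) containing 1 µM analogue; ethanol at 0.1% as control. After 48 h, cells permeabilized with 0.2% Triton X-100. Staining used anti-Map2 (CF594, red) and anti-Gfap (CF488A, green), each overnight at 4 °C, with DAPI nuclei, then fluorescence microscopy.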"}, "Neuronal progenitor cell [3]": {"tested_on": "Neuronal progenitor cell", "experiment": "Induction of neuronal differentiation in C57BL/6J mouse neuronal progenitor cells assessed as increase in relative ratio of Map2/Gfap mRNA level at 1 uM treated for every second day for 4 days by RT-PCR analysis relative to control", "assay_type": "functional, cell-based", "procedure,_shortened": "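E14 C57BL/6J mouse cerebral neural progenitor cells were treated with 1 µM analogue or ethanol every second day for 4 days. Map2 and Gfap mRNA (each relative to β-actin) were measured by real-time PCR. The Map2/Gfap ratio was calculated and normalized to the EtOH control (set at 1.0).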"}, "Neuronal progenitor cell [4]": {"tested_on": "Neuronal progenitor cell", "experiment": "Induction of neuronal differentiation in C57BL/6J mouse neuronal progenitor cells assessed as expression of Map2 at 1 uM treated for every second day for 4 days measured after 48 hrs by DAPI-staining based immunofluorescence method", "assay_type": "functional", "procedure,_shortened": "as §2"}, "[5]": {"experiment": "Induction of neuronal differentiation in C57BL/6J mouse neuronal progenitor cells assessed as fold increase in Map2/beta-actin mRNA level at 1 uM treated for every second day for 4 days by RT-PCR analysis relative to control", "assay_type": "functional, Neuronal progenitor cell", "procedure,_shortened": "as §1"}, "Neuronal progenitor cell [6]": {"tested_on": "Neuronal progenitor cell", "experiment": "Induction of neuronal differentiation in C57BL/6J mouse neuronal progenitor cells assessed as increase in Gfap/beta-actin mRNA level at 1 uM treated for every second day for 4 days by RT-PCR analysis relative to control", "assay_type": "functional, cell-based", "procedure,_shortened": "as §1"}}, "note": "The source made the active and inactive calls. The rule behind the calls is not given here."}
{"molecule": "CC1=C(C/C=C(\\C)CC/C=C(\\C)CNc2ccccc2)C(=O)c2ccccc2C1=O", "values": [{"measurement": "Activity", "setting": "Neuronal progenitor cell [1]", "result": "Active"}]}
{"molecule": "CC1=C(C/C=C(\\C)CC/C=C(\\C)CC/C=C(\\C)COc2cccc(C)c2)C(=O)c2ccccc2C1=O", "values": [{"measurement": "Activity", "setting": "Neuronal progenitor cell [1]", "result": "Active"}, {"measurement": "Activity", "setting": "Neuronal progenitor cell [2]", "result": "inactive"}, {"measurement": "Activity", "setting": "Neuronal progenitor cell [3]", "result": "Active"}, {"measurement": "Activity", "setting": "Neuronal progenitor cell [4]", "result": "Active"}]}
{"molecule": "CC1=C(C/C=C(\\C)CC/C=C(\\C)CC/C=C(\\C)COc2ccccc2)C(=O)c2ccccc2C1=O", "values": [{"measurement": "Activity", "setting": "Neuronal progenitor cell [1]", "result": "Active"}]}
{"molecule": "CC(C)=CCC/C(C)=C/CC/C(C)=C/CC/C(C)=C/CC1=C(C)C(=O)c2ccccc2C1=O", "note": "[MENATETRENONE]", "values": [{"measurement": "Activity", "setting": "Neuronal progenitor cell [2]", "result": "Active"}, {"measurement": "fold change (FC)", "setting": "[5]", "result": ">2"}, {"measurement": "Activity", "setting": "Neuronal progenitor cell [4]", "result": "Active"}, {"measurement": "Activity", "setting": "Neuronal progenitor cell [6]", "result": "Active"}]}
{"molecule": "CC1=C(C/C=C(\\C)CC/C=C(\\C)CNc2ccc(F)cc2)C(=O)c2ccccc2C1=O", "values": [{"measurement": "Activity", "setting": "Neuronal progenitor cell [2]", "result": "inactive"}, {"measurement": "fold change (FC)", "setting": "[5]", "result": "> 2"}, {"measurement": "Activity", "setting": "Neuronal progenitor cell [3]", "result": "Active"}, {"measurement": "Activity", "setting": "Neuronal progenitor cell [4]", "result": "Active"}]}
